# According to publication PMC5730044 (International journal of medical microbiology : IJMM, 2014):
# Counter-ions that a name gives are not always drawn.
# How the values were obtained:
# [1] = molecular target: recombinant NanA of DSM20566 (Streptococcus pneumoniae, UniProt P62575); assay type: biochemical, S. pneumoniae; conditions: read-out: substrate affinity (Km) of rNanA; substrate 4-MUNANA
# [2] = test system: pneumococcal NA of strain DSM20566; test: Lectin-based hemagglutination; assay type: cell-based, S. pneumoniae; conditions: minimal NA inhibitory concentration
# [3] = test system: pneumococcal NA of strain D39; test: Lectin-based hemagglutination; assay type: cell-based, S. pneumoniae; conditions: for Inhibitory concentration (HA assay): minimal NA inhibitory concentration, strain D39
# [4] = test system: pneumococcal NA of strain CJ9400; test: Lectin-based hemagglutination; assay type: cell-based, S. pneumoniae; conditions: minimal NA inhibitory concentration
# S. pneumoniae DSM20566 [5] = test: Biofilm inhibition assay; assay type: cell-based; conditions: DSM20566, TSB, 24 h
# S. pneumoniae D39 [6] = test: Biofilm inhibition assay; assay type: cell-based; conditions: D39, TSB, 24 h
# S. pneumoniae DSM14378 [7] = test: Biofilm inhibition assay; assay type: cell-based; conditions: DSM14378, TSB, 24 h
# S. pneumoniae CJ9400 [8] = test: Biofilm inhibition assay; assay type: cell-based; conditions: CJ9400, TSB, 24 h
# S. pneumoniae CF6937 [9] = test: Biofilm inhibition assay; assay type: cell-based; conditions: CF6937, TSB, 24 h
# S. pneumoniae BC7326 [10] = test: Biofilm inhibition assay; assay type: cell-based; conditions: BC7326, TSB, 24 h
# S. pneumoniae CF8919 [11] = test: Biofilm inhibition assay; assay type: cell-based; conditions: CF8919, TSB, 24 h
# S. pneumoniae PN8828 [12] = test: Biofilm inhibition assay; assay type: cell-based; conditions: PN8828, TSB, 24 h
# S. pneumoniae BC57 [13] = test: Biofilm inhibition assay; assay type: cell-based; conditions: BC57, TSB, 24 h
# S. pneumoniae DSM20566 [14] = test: Minimal bactericidal concentration; assay type: cell-based; conditions: viability reduced by ≥99.9%
# S. pneumoniae D39 [15] = test: Minimal bactericidal concentration; assay type: cell-based; conditions: viability reduced by ≥99.9%
# S. pneumoniae DSM14378 [16] = test: Minimal bactericidal concentration; assay type: cell-based; conditions: viability reduced by ≥99.9%
# S. pneumoniae CJ9400 [17] = test: Minimal bactericidal concentration; assay type: cell-based; conditions: viability reduced by ≥99.9%
# S. pneumoniae CF6937 [18] = test: Minimal bactericidal concentration; assay type: cell-based; conditions: viability reduced by ≥99.9%
# S. pneumoniae BC7326 [19] = test: Minimal bactericidal concentration; assay type: cell-based; conditions: viability reduced by ≥99.9%
# S. pneumoniae [20] = test: Bactericidal activity, studied pneumococci; assay type: cell-based; conditions: for concentration up to which no inhibitory or bactericidal activity was exhibited: maximum tested concentration
# [21] = test system: pneumococcal adherence to pulmonary epithelial A549 cells; conditions: DSM20566 and PN8828
# pneumococcal NA [22] = molecular target: T1, pneumococcal NA (Streptococcus pneumoniae, UniProt P62575); assay type: biochemical, S. pneumoniae
# T1 sequence (P62575 54-1006): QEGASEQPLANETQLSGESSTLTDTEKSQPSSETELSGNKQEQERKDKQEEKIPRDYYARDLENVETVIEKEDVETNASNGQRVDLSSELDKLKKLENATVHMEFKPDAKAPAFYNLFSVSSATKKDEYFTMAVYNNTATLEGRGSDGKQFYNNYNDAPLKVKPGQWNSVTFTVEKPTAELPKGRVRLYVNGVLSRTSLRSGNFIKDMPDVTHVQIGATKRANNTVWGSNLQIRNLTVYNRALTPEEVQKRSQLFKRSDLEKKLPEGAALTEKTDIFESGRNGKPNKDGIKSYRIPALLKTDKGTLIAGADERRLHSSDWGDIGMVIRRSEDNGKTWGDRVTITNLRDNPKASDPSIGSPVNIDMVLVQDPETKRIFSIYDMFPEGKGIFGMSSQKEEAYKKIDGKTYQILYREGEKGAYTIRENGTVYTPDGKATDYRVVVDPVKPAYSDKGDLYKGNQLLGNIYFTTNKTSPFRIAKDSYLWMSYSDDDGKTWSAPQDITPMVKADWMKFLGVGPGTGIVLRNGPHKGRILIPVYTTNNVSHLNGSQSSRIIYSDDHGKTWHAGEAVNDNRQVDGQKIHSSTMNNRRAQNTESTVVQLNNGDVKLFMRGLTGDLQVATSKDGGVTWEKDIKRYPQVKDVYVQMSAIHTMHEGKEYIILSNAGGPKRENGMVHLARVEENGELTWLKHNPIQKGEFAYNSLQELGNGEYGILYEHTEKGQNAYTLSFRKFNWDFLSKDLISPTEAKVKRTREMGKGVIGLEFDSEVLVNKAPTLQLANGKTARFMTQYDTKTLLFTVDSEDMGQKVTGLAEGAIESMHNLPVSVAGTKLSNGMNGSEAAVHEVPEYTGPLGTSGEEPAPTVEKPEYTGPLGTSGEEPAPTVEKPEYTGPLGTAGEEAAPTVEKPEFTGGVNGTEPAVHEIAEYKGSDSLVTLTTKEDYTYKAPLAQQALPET
# S. pneumoniae DSM20566 [23] = test: Broth microdilution assay; assay type: cell-based; conditions: Streptococcus pneumoniae, DSM20566, 18 h, read-out: 90% minimal inhibitory concentration
# S. pneumoniae D39 [24] = test: Broth microdilution assay; assay type: cell-based; conditions: Streptococcus pneumoniae, D39, 18 h, read-out: 90% minimal inhibitory concentration
# S. pneumoniae DSM14378 [25] = test: Broth microdilution assay; assay type: cell-based; conditions: Streptococcus pneumoniae, DSM14378, 18 h, read-out: 90% minimal inhibitory concentration
# S. pneumoniae CJ9400 [26] = test: Broth microdilution assay; assay type: cell-based; conditions: Streptococcus pneumoniae, CJ9400, 18 h, read-out: 90% minimal inhibitory concentration
# S. pneumoniae CF6937 [27] = test: Broth microdilution assay; assay type: cell-based; conditions: Streptococcus pneumoniae, CF6937, 18 h, read-out: 90% minimal inhibitory concentration
# S. pneumoniae BC7326 [28] = test: Broth microdilution assay; assay type: cell-based; conditions: Streptococcus pneumoniae, BC7326, 18 h, read-out: 90% minimal inhibitory concentration
# S. pneumoniae CF8919 [29] = test: Broth microdilution assay; assay type: cell-based; conditions: Streptococcus pneumoniae, CF8919, 18 h, read-out: 90% minimal inhibitory concentration
# S. pneumoniae PN8828 [30] = test: Broth microdilution assay; assay type: cell-based; conditions: Streptococcus pneumoniae, PN8828, 18 h, read-out: 90% minimal inhibitory concentration
# S. pneumoniae BC57 [31] = test: Broth microdilution assay; assay type: cell-based; conditions: Streptococcus pneumoniae, BC57, 18 h, read-out: 90% minimal inhibitory concentration
# S. pneumoniae [32] = test: Broth microdilution assay; assay type: cell-based; conditions: Streptococcus pneumoniae, read-out: MIC90 values
# In short: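 Pneumococci were pre-grown in BHI with gentle shaking at 37°C for 4–5 h (mid-exponential), adjusted to McFarland 0.5 (1.5 × 10^8 cfu/mL) and diluted 50× in BHI. 50 µL bacteria plus 100 µL of two-fold compound dilutions (top 50 or 200 µM) in BHI were run in duplicate, overnight at 37°C, 5% CO₂. OD620 at 18 h minus 0 h was taken relative to no-compound growth control; MIC90 is 90% turbidity reduction.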
# pneumococcal NA [33] = molecular target: T1, pneumococcal NA; assay type: biochemical, S. pneumoniae; conditions: precipitated total proteins of all strains
# pneumococcal NA [34] = molecular target: T1, pneumococcal NA; conditions: ref Gut et al., 2011; cited from earlier work
# recombinant NanA of DSM20566, sequence (P62575 116-1035 limits assumed): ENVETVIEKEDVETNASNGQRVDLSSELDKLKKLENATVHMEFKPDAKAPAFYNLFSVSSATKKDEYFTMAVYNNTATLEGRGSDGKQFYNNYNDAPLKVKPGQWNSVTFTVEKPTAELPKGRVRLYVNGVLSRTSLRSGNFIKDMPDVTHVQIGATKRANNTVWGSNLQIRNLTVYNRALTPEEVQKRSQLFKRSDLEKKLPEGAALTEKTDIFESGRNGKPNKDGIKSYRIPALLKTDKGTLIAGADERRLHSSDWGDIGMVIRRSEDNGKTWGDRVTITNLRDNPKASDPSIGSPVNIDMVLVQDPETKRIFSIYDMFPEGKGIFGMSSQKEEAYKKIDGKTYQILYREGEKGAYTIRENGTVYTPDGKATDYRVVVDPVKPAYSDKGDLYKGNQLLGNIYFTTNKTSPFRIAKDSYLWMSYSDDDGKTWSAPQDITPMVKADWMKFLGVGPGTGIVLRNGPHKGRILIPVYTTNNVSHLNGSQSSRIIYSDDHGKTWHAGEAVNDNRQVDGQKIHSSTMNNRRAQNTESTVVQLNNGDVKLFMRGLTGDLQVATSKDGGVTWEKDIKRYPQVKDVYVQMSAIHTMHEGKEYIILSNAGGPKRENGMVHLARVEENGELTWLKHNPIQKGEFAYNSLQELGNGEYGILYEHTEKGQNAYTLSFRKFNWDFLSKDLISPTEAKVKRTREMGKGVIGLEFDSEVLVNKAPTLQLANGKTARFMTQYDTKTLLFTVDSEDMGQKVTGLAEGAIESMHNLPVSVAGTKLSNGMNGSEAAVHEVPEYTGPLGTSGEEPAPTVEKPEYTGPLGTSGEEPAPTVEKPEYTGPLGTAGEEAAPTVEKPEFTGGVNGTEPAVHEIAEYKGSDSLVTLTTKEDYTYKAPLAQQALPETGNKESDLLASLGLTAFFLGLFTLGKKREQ
Structure (SMILES),Inhibitory concentration (HA assay) [2],Inhibitory concentration (HA assay) [3],Inhibitory concentration (HA assay) [4],90% minimal biofilm inhibitory concentration (S. pneumoniae DSM20566 [5]),90% minimal biofilm inhibitory concentration (S. pneumoniae D39 [6]),90% minimal biofilm inhibitory concentration (S. pneumoniae DSM14378 [7]),90% minimal biofilm inhibitory concentration (S. pneumoniae CJ9400 [8]),90% minimal biofilm inhibitory concentration (S. pneumoniae CF6937 [9]),90% minimal biofilm inhibitory concentration (S. pneumoniae BC7326 [10]),90% minimal biofilm inhibitory concentration (S. pneumoniae CF8919 [11]),90% minimal biofilm inhibitory concentration (S. pneumoniae PN8828 [12]),90% minimal biofilm inhibitory concentration (S. pneumoniae BC57 [13]),Bactericidal concentration (S. pneumoniae DSM20566 [14]),Bactericidal concentration (S. pneumoniae D39 [15]),Bactericidal concentration (S. pneumoniae DSM14378 [16]),Bactericidal concentration (S. pneumoniae CJ9400 [17]),Bactericidal concentration (S. pneumoniae CF6937 [18]),Bactericidal concentration (S. pneumoniae BC7326 [19]),MIC (S. pneumoniae DSM20566 [23]),MIC (S. pneumoniae D39 [24]),further results
"CC(=O)N[C@H]1[C@H]([C@H](O)[C@H](O)CO)O[C@@](Oc2ccc3c(C)cc(=O)oc3c2)(C(=O)O)C[C@@H]1O [4-MUNANA, 2′-(4-methylumbelliferyl)-α-D-N-acetylneuraminic acid sodium salt hydrate]",,,,,,,,,,,,,,,,,,,,,Km [1]: 23.6 µM
"CC(=O)N[C@H]1[C@H]([C@H](O)[C@H](O)CO)OC(C(=O)O)=C[C@@H]1O [DANA, 2,3-dehydro-2-deoxy-N-acetylneuraminic acid]",45.3 ± 30.6 µM,> 100 µM,15.4 ± 10.8 µM,> 50 µM,> 50 µM,> 50 µM,> 50 µM,> 50 µM,> 50 µM,> 50 µM,> 50 µM,> 50 µM,> 50 µM,> 50 µM,> 50 µM,> 50 µM,> 50 µM,> 50 µM,,,activity in HA assay (in words) ([3]; reference strain D39): no activity; concentration up to which no inhibitory or bactericidal activity was exhibited (S. pneumoniae [20]): > 50 µM; effect on adhesion of pneumococci to A549 cells (in words) [21]: did not reduce pneumococcal adherence
O=C(CCc1ccccc1)C[C@@H]1C[C@@H](c2ccccc2)c2c(cc(/C=C/c3ccccc3)oc2=O)O1 [katsumadain A],3.2 ± 0.0 µM,1.0 ± 0.0 µM,0.7 ± 0.4 µM,> 50 µM,> 50 µM,> 50 µM,> 50 µM,> 50 µM,> 50 µM,> 50 µM,> 50 µM,> 50 µM,> 50 µM,> 50 µM,> 50 µM,> 50 µM,> 50 µM,> 50 µM,> 50 µM,> 50 µM,"IC50 (pneumococcal NA [22]; read-out: IC50, CL-based assay, range among the strains): 310 to 1610 nM; MIC (S. pneumoniae DSM14378 [25]): > 50 µM; MIC (S. pneumoniae CJ9400 [26]): > 50 µM; MIC (S. pneumoniae CF6937 [27]): > 50 µM; MIC (S. pneumoniae BC7326 [28]): > 50 µM; MIC (S. pneumoniae CF8919 [29]): > 50 µM; MIC (S. pneumoniae PN8828 [30]): > 50 µM; MIC (S. pneumoniae BC57 [31]): > 50 µM; concentration up to which no inhibitory or bactericidal activity was exhibited (S. pneumoniae [20]): > 50 µM; effect on adhesion of pneumococci to A549 cells (in words) [21]: did not reduce pneumococcal adherence"
CO[C@H]1/C=C/O[C@@]2(C)Oc3c(C)c(O)c4c(O)c(c(/C=N/N5CCN(C)CC5)c(O)c4c3C2=O)NC(=O)/C(C)=C\C=C\[C@H](C)[C@H](O)[C@@H](C)[C@@H](O)[C@@H](C)[C@H](OC(C)=O)[C@@H]1C [rifampicin],,,,0.049 ± 0.030 µM,0.013 ± 0.002 µM,0.014 ± 0.008 µM,0.003 ± 0.001 µM,0.020 ± 0.002 µM,0.016 ± 0.010 µM,0.006 ± 0.004 µM,0.011 ± 0.007 µM,0.012 ± 0.001 µM,1.97 ± 1.23 µM,0.22 ± 0.09 µM,0.14 ± 0.06 µM,0.23 ± 0.16 µM,0.05 ± 0.03 µM,0.08 ± 0.03 µM,0.041 ± 0.011 µM,0.021 ± 0.002 µM,MIC (S. pneumoniae DSM14378 [25]): 0.031 ± 0.023 µM; MIC (S. pneumoniae CJ9400 [26]): 0.032 ± 0.03 µM; MIC (S. pneumoniae CF6937 [27]): 0.034 ± 0.028 µM; MIC (S. pneumoniae BC7326 [28]): 0.016 ± 0.005 µM; MIC (S. pneumoniae CF8919 [29]): 0.009 ± 0.001 µM; MIC (S. pneumoniae PN8828 [30]): 0.005 ± 0.001 µM; MIC (S. pneumoniae BC57 [31]): 0.012 ± 0.002 µM; MIC90 (S. pneumoniae [32]): 0.01 to 0.04 µM; factor of reduction of viability of pneumococci (S. pneumoniae [20]; within 18 h): > 1000
CC(=O)N[C@H]1[C@H]([C@H](O)[C@H](O)CO)OC(C(=O)O)=C[C@@H]1N=C(N)N [zanamivir],>100 µM,>100 µM,>100 µM,> 50 µM,> 50 µM,> 50 µM,> 50 µM,> 50 µM,> 50 µM,> 50 µM,> 50 µM,> 50 µM,> 50 µM,> 50 µM,> 50 µM,> 50 µM,> 50 µM,> 50 µM,> 50 µM,> 50 µM,"inhibition of NA activity, FL-based assay (in words) (pneumococcal NA [33]): did not show an effect; inhibition of NA activity, CL-based assay (in words) (pneumococcal NA [22]; data not shown): inefficacy; MIC (S. pneumoniae DSM14378 [25]): > 50 µM; MIC (S. pneumoniae CJ9400 [26]): > 50 µM; MIC (S. pneumoniae CF6937 [27]): > 50 µM; MIC (S. pneumoniae BC7326 [28]): > 50 µM; MIC (S. pneumoniae CF8919 [29]): > 50 µM; MIC (S. pneumoniae PN8828 [30]): > 50 µM; MIC (S. pneumoniae BC57 [31]): > 50 µM; inhibitory potency to pneumococcal NA (in words) (pneumococcal NA [34]): weak"
